Converted amounts (≈) assume the structure as drawn. The source made the active and inactive calls. The rule behind the calls is not given here. Starred links: 1 amine or outer side, 2 acyl side, 3 side chain; linkers in the order of their positions; H or OH if unused. Positions of bridges follow the written chain, without caps; N, C: chain ends. Non-standard residues stand in square brackets, D forms with d. Residues, ends and D or L forms follow the SMILES beside them. *: point of attachment. pTerphenylCO(4''-OnC5H11) = CCCCCOc1ccc(-c2ccc(-c3ccc(C(=O)*)cc3)cc2)cc1; Orn(4R-OH,5R-OH) = O=C([C@H](C[C@@H](O)[C@@H](O)N[*:3])N[*:1])[*:2]; hTyr(3S-OH,4S-OH) = N[C@H](C(=O)O)[C@H](O)[C@@H](O)c1ccc(O)cc1; Pro(3S-OH,4S-Me) = C[C@H]1CN[C@H](C(=O)O)[C@H]1O; Hyp = O=C(O)[C@@H]1C[C@@H](O)CN1
Assays:
Candida albicans [1] = assay: Antifungal activity against Candida albicans isolate 1 assessed as time period for bacterial growth inhibition at 16 times MIC after 1 hr drug exposure; type: functional
Method in brief: (§1)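 Inoculum of about 1 x 10^5 to 5 x 10^5 CFU/ml in MOPS-buffered RPMI (pH 7.0), shaken at 35°C and exposed to drug for 1 h. Cells then washed and centrifuged three times and resuspended in drug-free warm RPMI. Samples plated on SDA at 0, 2, 4, 8, 12, 24 and 48 h, with CFU counted after 48 h at 35°C. Run twice per isolate; values are means.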

Candida albicans [2] = assay: Increase in susceptibility to calcofluor white in Candida albicans isolate 1 assessed as cell wall damage at MIC after 1 hr relative to control; type: functional, organism-based
Method in brief: (§2)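 Cells recovered 8 h after a 1-h drug exposure were grown to exponential phase in YPD with 1% glucose and adjusted to OD599 0.1. Undiluted and 10-fold serially diluted cultures were spotted onto YPD plates containing calcofluor white, then incubated at 30°C for 72 h. Growth compared with no-drug control cells; triplicate.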

Candida albicans [3] = assay: Increase in susceptibility to SDS in Candida albicans ATCC 90028 assessed as cell wall damage at MIC after 1 hr relative to control; type: functional, organism-based
Method in brief: (§3)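 Cells recovered 8 h after a 1-h drug exposure were grown in YPD with 1% glucose to exponential phase and adjusted to OD599 0.1. Undiluted culture and 10-fold serial dilutions were spotted onto YPD plates containing SDS (0.01 to 0.04%), then incubated 72 h at 30°C. Growth compared with unexposed control cells; triplicate.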

Candida parapsilosis [4] = assay: Fungicidal activity against Candida parapsilosis isolate S assessed as log reduction in bacterial count at MIC after drug exposure for 1 hr followed by washout measured after 48 hrs in the absence of drug by PAFE study; type: functional; details: Lodderomyces parapsilosis
Method in brief: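 Inoculum about 1 x 10^5 to 5 x 10^5 CFU/ml in RPMI 1640 (MOPS, pH 7.0) with drug, shaken at 35°C for 1 h. Cells were then washed and centrifuged at 1,400 x g for 10 min (3 cycles) and resuspended in warm drug-free RPMI. Samples plated on SDA at 0, 2, 4, 8, 12, 24 and 48 h; CFU counted after 48 h at 35°C. Run twice per isolate; means.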

Nakaseomyces glabratus [5] = assay: Antifungal activity against Candida glabrata isolate 1 assessed as time period for bacterial growth inhibition at 4 times MIC after 1 hr drug exposure; type: functional; method in brief: as §1
Nakaseomyces glabratus [6] = assay: Increase in susceptibility to calcofluor white in Candida glabrata isolate 3 assessed as cell wall damage at 16 times MIC after 1 hr relative to control; type: functional, organism-based; method in brief: as §2
Candida albicans [7] = assay: Fungicidal activity against Candida albicans isolate 1 assessed as log reduction in bacterial count at 16 times MIC after drug exposure for 1 hr followed by washout measured after 48 hrs in the absence of drug by PAFE study; type: functional
Method in brief: (§4)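 Starting inoculum ~1 x 10^5 to 5 x 10^5 CFU/ml in MOPS-buffered RPMI 1640 (pH 7.0) with drug at multiples of the CLSI M27-A3 MIC. After 1 h at 35°C, cells washed and centrifuged three times at 1,400 x g for 10 min, then resuspended in warm drug-free RPMI. Shaken at 35°C and plated on SDA at 0–48 h; CFU counted after 48 h. Run twice per isolate; means.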

Candida albicans [8] = assay: Fungicidal activity against Candida albicans isolate S assessed as log reduction in bacterial count at 4 times MIC after drug exposure for 1 hr followed by washout measured after 48 hrs in the absence of drug by PAFE study; type: functional; method in brief: as §4
Candida parapsilosis [9] = assay: Antifungal activity against Candida parapsilosis isolate 1 assessed as time period for bacterial growth inhibition at 4 times MIC after 1 hr drug exposure; type: functional; method in brief: as §1
Candida parapsilosis [10] = assay: Fungicidal activity against Candida parapsilosis isolate 1 assessed as log reduction in bacterial count at 16 times MIC after 48 hrs by time-kill analysis; type: functional; details: Lodderomyces parapsilosis, isolate 1, 48 h
Method in brief: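 Isolates subcultured twice on SDA, suspended to 0.5 McFarland, giving ~1 x 10^5 to 5 x 10^5 CFU/ml in MOPS-buffered RPMI 1640 (pH 7.0) with or without drug at multiples of MIC (MIC by CLSI M27-A3). Tubes shaken at 35°C with continuous drug. Sampled at 0–48 h, diluted 10-fold and plated on SDA; CFU counted after 48 h at 35°C. Run twice per isolate; means.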

Candida parapsilosis [11] = assay: Fungicidal activity against Candida parapsilosis isolate A assessed as log reduction in bacterial count at MIC after 48 hrs by time-kill analysis; type: functional; details: Lodderomyces parapsilosis
Method in brief: (§5)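 Isolates subcultured twice on SDA, then suspended to 0.5 McFarland and diluted into RPMI 1640 (MOPS, pH 7.0) with or without anidulafungin, giving about 1 x 10^5 to 5 x 10^5 CFU/ml. Tubes were shaken at 35°C. Samples were taken at 0, 2, 4, 8, 12, 24 and 48 h, serially diluted 10-fold, plated on SDA, and CFU counted after 48 h at 35°C. Each isolate was run twice; mean values.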

Candida parapsilosis [12] = assay: Antifungal activity against Candida parapsilosis isolate A by CLSI M27-A3 broth microdilution method; type: functional; details: Lodderomyces parapsilosis
Method in brief: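 CLSI M27-A3 broth microdilution in RPMI 1640 buffered to pH 7.0 with MOPS. Starting inoculum 0.5 x 10^3 to 2.5 x 10^3 cells/ml, incubated at 35°C. MIC read as the lowest concentration giving >50% growth reduction versus control. Each isolate tested on at least three occasions.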

Candida parapsilosis [13] = assay: Fungicidal activity against Candida parapsilosis isolate A assessed as log reduction in bacterial count at 16 times MIC after 48 hrs by time-kill analysis; type: functional; details: Lodderomyces parapsilosis; method in brief: as §5
Candida parapsilosis [14] = assay: Antifungal activity against Candida parapsilosis isolate A assessed as cell wall damage at 4 times MIC by Transmission electron microscopy; type: functional, organism-based
Method in brief: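 Cells recovered 8 h after a 1-h drug exposure were grown on SDA for 24 h at 35°C. Colonies fixed at 4°C in 0.1 M cacodylate (pH 7.2) with 2% glutaraldehyde and 2% paraformaldehyde, ethanol-dehydrated and embedded in Lowicryl K4M. Thin sections examined by transmission EM.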

Candida parapsilosis [15] = assay: Increase in susceptibility to calcofluor white in Candida parapsilosis isolate 1 assessed as cell wall damage at 4 times MIC after 1 hr relative to control; type: functional, organism-based
Method in brief: (§6)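 Candida given a 1-h anidulafungin pulse in MOPS-buffered RPMI 1640 (pH 7.0) at 35°C, washed three times by centrifugation, and regrown drug-free. Cells collected 8 h later, grown in YPD with 1% glucose to exponential phase, and set to OD599 0.1. Undiluted culture and 10-fold dilutions (4 µl) spotted on YPD plates with calcofluor white, then 30°C for 72 h. Triplicate; compared with no-drug cells.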

Pichia kudriavzevii = assay: Increase in susceptibility to SDS in Candida krusei isolate ATCC 6258 assessed as cell wall damage at MIC after 1 hr relative to control; type: functional, organism-based; method in brief: as §3
Candida parapsilosis [16] = assay: Increase in susceptibility to calcofluor white in Candida parapsilosis isolate A assessed as cell wall damage at 16 times MIC after 1 hr relative to control; type: functional, organism-based; method in brief: as §6
Nakaseomyces glabratus [17] = assay: Increase in susceptibility to SDS in Candida glabrata isolate 1 assessed as cell wall damage at MIC after 1 hr relative to control; type: functional, organism-based; method in brief: as §3
Candida albicans [18] = assay: Antifungal activity against Candida albicans isolate 1 assessed as time period for bacterial growth inhibition at 4 times MIC after 1 hr drug exposure; type: functional; method in brief: as §1
Candida albicans [19] = assay: Increase in susceptibility to SDS in Candida albicans isolate 1 assessed as cell wall damage at 16 times MIC after 1 hr relative to control; type: functional, organism-based; method in brief: as §3

For `CCCCCOc1ccc(-c2ccc(-c3ccc(C(=O)N[C@H]4C[C@@H](O)[C@@H](O)NC(=O)[C@@H]5[C@@H](O)[C@@H](C)CN5C(=O)[C@H]([C@@H](C)O)NC(=O)[C@H]([C@H](O)[C@@H](O)c5ccc(O)cc5)NC(=O)[C@@H]5C[C@@H](O)CN5C(=O)[C@H]([C@@H](C)O)NC4=O)cc3)cc2)cc1` [ANIDULAFUNGIN] ({pTerphenylCO(4''-OnC5H11)}-[Orn(4R-OH,5R-OH)]T[Hyp][hTyr(3S-OH,4S-OH)]T[Pro(3S-OH,4S-Me)]; lactam 1-C), the Time (Candida albicans [1]) was 8 h, the Activity (Candida albicans [2]) was “Active” and the Activity (Candida albicans [3]) was “Active”. For the same compound, the log reduction (Candida parapsilosis [4]) was 0.41, the Time (Nakaseomyces glabratus [5]) was 8 h and the Activity (Nakaseomyces glabratus [6]) was “Active”. It also gave a log reduction (Candida albicans [7]) of 2.64, a log reduction (Candida albicans [8]) of 2.09 log CFU/ml and a Time (Candida parapsilosis [9]) of 8 h. For the same compound, the log reduction (Candida parapsilosis [10]) was 3.47 log CFU/ml, the log reduction (Candida parapsilosis [11]) was 1.76 log CFU/ml and the MIC (Candida parapsilosis [12]) was 2 µg/mL (≈ 1.75 µM). For the same compound, the log reduction (Candida parapsilosis [13]) was 3.42 log CFU/ml, the Activity (Candida parapsilosis [14]) was “Active” and the Activity (Candida parapsilosis [15]) was “Active”. For the same compound, the Activity (Pichia kudriavzevii) was “Active”, the Activity (Candida parapsilosis [16]) was “Active” and the Activity (Nakaseomyces glabratus [17]) was “Active”. The Time (Candida albicans [18]) was 8 h and the Activity (Candida albicans [19]) was “Active”.

Source: ChEMBL document CHEMBL1671655, “Anidulafungin is fungicidal and exerts a variety of postantifungal effects against Candida albicans, C. glabrata, C. parapsilosis, and C. krusei isolates” (2009)
